CHRM1 agonist: activates human CHRM1 receptor | P11229 | CHO-K1 hM1, Fluo-8 calcium fluorescence, agonist mode; 0% DMSO, 100% acetylcholine EC100 | activation, % at 3 µM | hit rate 0.33% among 360,000;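 active = activation above the run's mean compound activation plus 3 SD, cut at about 16% in these data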;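 also: peak over basal fluorescence ratio within a 140 s kinetic read after compound addition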
Target sequence (P11229 whole entry, looked up): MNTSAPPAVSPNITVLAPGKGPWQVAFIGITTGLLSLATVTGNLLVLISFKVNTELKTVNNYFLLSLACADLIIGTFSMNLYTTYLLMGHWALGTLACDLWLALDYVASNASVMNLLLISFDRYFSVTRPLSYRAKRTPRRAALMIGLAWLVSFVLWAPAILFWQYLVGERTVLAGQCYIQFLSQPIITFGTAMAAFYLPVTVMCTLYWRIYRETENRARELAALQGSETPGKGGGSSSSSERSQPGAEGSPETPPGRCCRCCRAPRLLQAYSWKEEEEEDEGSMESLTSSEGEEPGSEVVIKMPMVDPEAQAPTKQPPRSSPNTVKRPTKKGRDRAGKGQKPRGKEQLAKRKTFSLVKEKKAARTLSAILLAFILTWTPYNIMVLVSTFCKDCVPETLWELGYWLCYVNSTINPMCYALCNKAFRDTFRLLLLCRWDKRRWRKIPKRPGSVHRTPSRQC
CHRM1 antagonist: antagonists of human M1 muscarinic receptor; P11229; CHO-K1 hM1, Fluo-8 calcium fluorescence, ACh EC80 antagonist; inhibition, % at 3 µM; hit rate 1.3% among 360,000; AID 588852;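 active = percent inhibition above its own plate's cutoff, namely the mean of that plate's compound wells plus 3 SD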;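 also: peak over basal fluorescence ratio during 140 s after agonist addition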
CHRM5 antagonist: antagonists of human muscarinic M5 receptor (CHRM5) | inhibition, % at 3 µM | CHO-hM5 cells, Fluo-8 calcium fluorescence, ACh EC80 | hit rate 0.59% among 360,000 | AID 624040 | P08912;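 active = inhibition above a per-plate cutoff, the mean of that plate's test compounds plus 3 SD, cut at about 27% in these data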
M5 ag: agonists of human muscarinic M5 receptor (CHRM5); P08912; CHO-K1 hM5 cells, Fluo-8 calcium fluorescence; 0% DMSO wells, 100% maximal acetylcholine response; activation, % at 3 µM; hit rate 0.19% among 360,000;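 active = activation above the run's mean over test compounds plus 3 SD, cut at about 23% in these data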;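 also: signal is peak over basal fluorescence ratio across the kinetic read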
M5 PAM: positive allosteric modulators of human muscarinic M5 receptor; CHO-K1 hM5, Fluo-8 calcium, ACh EC20 PAM; 0% = ACh EC20, 100% = ACh EC100; activation, % at 3 µM; hit rate 0.3% among 360,000; P08912;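 active = activation above the run cutoff, the mean activation of all test compounds plus 3 SD, cut at about 18% in these data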
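Replicates: One well per compound, no replicates | System: Human M5 receptor in CHO-K1 cells | Benchmarks: Low control EC20 acetylcholine (0%), high control EC100 acetylcholine (100%) | Probe or stimulus: Acetylcholine, EC20 level | Times: Fluo-8 loading 80 min at 37 °C plus 30 min room temperature | Signal: Intracellular calcium via Fluo-8 fluorescence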
M1 PAM: positive allosteric modulators of human M1 muscarinic receptor. P11229. CHO-K1 hM1, Fluo-8 calcium fluorescence, ACh EC20; 0% = ACh EC20, 100% = maximal ACh. activation, % at 3 µM. hit rate 0.088% among 360,000; in the data active = activation above about 19%, passing the limit was not always enough
Numbers stand for hits; – = inactive. A selection: hits, their analogues and other compounds. The true share with any hit is near 2.1%.

SMILES | CHRM1 agonist | CHRM1 antagonist | CHRM5 antagonist | M5 ag | M5 PAM | M1 PAM
Cc1c(C(=O)NCc2ccc(C(C)C)cc2)sc(=O)n1Cc1ccc(S(=O)(=O)N(C)C)cc1 | – | 34 | – | – | – | –
COc1cccc(CN(C)C(=O)c2cccc(S(=O)(=O)N3CCN(c4ccc(F)cc4)CC3)c2)c1OC | – | 28 | – | – | – | –
N#C/C(=N/Nc1ccccc1[N+](=O)[O-])C(N)=S | – | – | 29 | – | – | –
O=C(Cc1coc2cc3c(cc12)CCC3)NCC1(N2CCCCC2)CCCCC1 | – | – | – | – | – | –
Cc1oc(-c2ccc(Cl)cc2)nc1CN1CCCC(C(=O)NC2CC2)C1 (configuration not stated) | – | – | – | – | – | –
Cc1c(NC(=S)NC(=O)Cc2ccccc2)cccc1C(=O)O | – | – | – | – | – | –
Cc1cc(C)cc(-n2c(=O)c3sccc3n(CC(=O)NCc3ccco3)c2=O)c1 | – | – | – | – | 22 | –
COc1cccc(/C=N/Nc2ncnc3scc(-c4ccccc4)c23)c1O | – | 34 | – | – | – | –
O=C1NCCN1CCNc1nc(NCc2ccccc2)nc2ccsc12 | 47 | 70 | – | – | – | –
Cc1nn(-c2cc(N3CCNCC3)ccc2[N+](=O)[O-])c(=O)c2ccccc12 | – | – | – | – | 19.0 | –
CN(c1ccc(C(=O)N2CCN(c3ccc(F)cc3)CC2)cc1)S(C)(=O)=O | – | – | – | – | – | –
CCC1CCCCN1CCCNC(=O)CNC(=O)c1nn(-c2ccc(OC)c(Cl)c2)c(=O)c2ccccc12 (configuration not stated) | – | 49 | – | – | – | –
O=c1[nH]nc(Br)c(=O)n1C(c1ccccc1)c1ccccc1 | 19 | – | – | – | – | –
O=C(NCc1csc2ccccc12)Nc1cc(Cl)cc(Cl)c1 | – | 32.8 | – | – | – | –
CCCC(C(=O)Nc1cccc(S(=O)(=O)N2CCCC2)c1)c1ccccc1 (configuration not stated) | – | – | – | – | – | –
Clc1ccc(SCCCN2CCCCC2)cc1 | – | 33 | – | – | – | –
COc1cccc(-c2nn(C)c3sc(C(=O)N4CCN(c5ccccn5)CC4)cc23)c1 | – | 22 | – | – | – | –
CCCCCCn1c(=O)[nH]c2nc3cc(N)c(C)cc3nc2c1=O | 61 | 32 | 37 | 104 | – | –
CCOc1ccc(C(=O)NCC(c2cccs2)N2CCOCC2)cc1 (configuration not stated) | – | – | – | – | – | –
O=C(CCNC(=O)C1CCN(S(=O)(=O)c2ccccc2)CC1)Nc1ccccc1 | – | – | – | – | – | –
O=C(Nc1ccc(F)cc1)C1CCCN(S(=O)(=O)c2cccc3nonc23)C1 (configuration not stated) | – | – | – | – | – | –
CCOC(=O)c1oc2ccc(CNCCO)c(Cl)c2c1C | – | – | – | – | – | –
CC(C)n1c(-c2ccccc2F)n[nH]c1=S | – | – | – | – | – | –
O=C(NCC1CCCO1)c1ccc2c(c1)N(Cc1ccccc1)C(=O)CS2 (configuration not stated) | – | 45 | – | – | – | –
O=C(CSc1nc2cc(Cl)ccc2o1)Nc1ccc(N2CCOCC2)cc1 | – | – | – | – | – | –
CCOC(=O)C(Cc1ccccc1)C(=O)Nc1ccc(N(CC)CC)cc1 (configuration not stated) | – | 33 | – | – | – | –
COc1cc(/C=C2\SC(=S)N(CCC(=O)Nc3cccc(O)c3)C2=O)cc(OC)c1OC | – | – | 27 | – | – | –
Cc1cc(C)cc(NC(=O)NCc2c(-c3ccccc3)noc2C)c1 | – | – | – | – | – | –
CC(Sc1ccccc1F)C(=O)Nc1ccc2c(c1)OCCO2 (configuration not stated) | – | – | – | – | – | –
Cc1ccc(Cl)cc1-c1cc(C(=O)NCc2cccc(Cl)c2)[nH]n1 | – | – | – | – | – | –
